In the library only some 2.5% were active in any assay of this set; here they are far more common.
SIRT5 block = blocks human SIRT5 desuccinylation of peptide; inhibition, % at 15 µM; Q9NXA8; 330,000 compounds, 1.1% hits; Purified SirT5, succinyl-peptide AMC, trypsin-coupled fluorescence; AID 652115; in the data active means inhibition above about 15%
Target sequence (Q9NXA8 whole entry, looked up): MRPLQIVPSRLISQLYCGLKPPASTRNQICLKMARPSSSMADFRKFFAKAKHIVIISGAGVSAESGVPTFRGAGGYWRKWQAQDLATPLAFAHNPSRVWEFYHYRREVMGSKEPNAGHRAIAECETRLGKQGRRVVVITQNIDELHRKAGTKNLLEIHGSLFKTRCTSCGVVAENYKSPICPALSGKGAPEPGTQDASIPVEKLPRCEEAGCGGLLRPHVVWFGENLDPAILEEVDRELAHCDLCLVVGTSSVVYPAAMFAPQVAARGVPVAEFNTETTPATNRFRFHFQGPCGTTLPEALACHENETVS
miR-122 sensor = miR-122 inhibition in Huh7 cells; Huh7 miR-122 Renilla luciferase sensor, 48 h; neutral wells = 0, positive control = 100; activation (reporter increase), % at 12.5 µM; 340,000 compounds, 0.3% hits; AID 602342;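 active means mean replicate activation score at least 90 and every replicate individually at or above 90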;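 further: higher luciferase means less miR-122 activity so hits act as miR-122 inhibitors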
S100A4 MyoIIA = blocks human S100A4 binding to myosin IIA peptide | P26447 | S100A4/TAMRA-MyoIIA peptide fluorescence polarization | inhibition, % at 10.7 µM | 360,000 compounds, 0.14% hits | AID 652163;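 active means mean inhibition of at least 70% across replicates, with every replicate also reaching that level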
Target sequence (P26447 whole entry, looked up): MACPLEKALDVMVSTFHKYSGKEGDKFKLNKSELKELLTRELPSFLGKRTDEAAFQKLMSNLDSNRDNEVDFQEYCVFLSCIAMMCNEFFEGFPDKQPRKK
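Assay system: human S100A4 monomer with TAMRA-labelled myosin IIA peptide / Buffer or medium: Calcium-containing HEPES buffer, pH 7.2 / Reagent: TAMRA-labelled myosin IIA heavy-chain peptide probe, 5 nM / Compound: one dose per compound / Timing: polarization read 5 min after assay mix addition, stable 5–60 min / Benchmarks: neutral control DMSO, positive control TFP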
E-selectin induc = E-selectin induction on HUVECs. P16581. HUVEC E-selectin immunofluorescence imaging; normalized: neutral wells 0, TNF-alpha wells 100. activation, % at 7.58 µM. 260,000 compounds, 0.37% hits;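 active means mean E-selectin-positive cell signal at least 10% of the positive control, reached in at least 60% of replicates, without over 20% cell loss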
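Material: HUVEC primary endothelial cells; Amount: 3,000 cells per well; Dosing: single concentration; Medium: EGM-2 growth medium on 0.1% gelatin-coated wells; Read-out basis: percent E-selectin-positive cells; Signal: immunofluorescence imaging; Control set: TNF-alpha, DMSO.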
FGF22 binding = FGF22 (human) thermal shift binding; AID 651658; activity (Tm shift, normalised), % at 9.99 µM; recombinant FGF22 thermal shift, SYPRO orange fluorescence; percent of sucrose octasulfate shift, DMSO zero; Q9HCT0; 340,000 compounds, 1.5% hits;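 active means mean Tm shift, scaled 0 neutral to 100 positive control, at about 1.3% or above, every replicate too, limit read from the data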
Target sequence (Q9HCT0 whole entry, looked up): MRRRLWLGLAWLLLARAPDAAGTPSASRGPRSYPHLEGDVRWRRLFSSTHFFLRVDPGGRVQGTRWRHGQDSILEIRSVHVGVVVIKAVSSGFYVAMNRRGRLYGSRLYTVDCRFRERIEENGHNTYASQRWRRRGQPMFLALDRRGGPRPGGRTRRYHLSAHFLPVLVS
Numbers without * were called inactive; u = inconclusive; x = no result shown; [ ] = another dose, or the depositor's remark.

SMILES | SIRT5 block | miR-122 sensor | S100A4 MyoIIA | E-selectin induc | FGF22 binding
COc1ccc(NC(=O)Nc2ccc3c(c2)[C@@H]2C[C@H](CC(=O)NC4CCCCC4)O[C@H](CO)[C@@H]2O3)cc1 | -2 | 8[16.7 µM] | -2 | 1 | 0
Cc1ccc(NS(=O)(=O)c2cccc(C(=O)N(C)Cc3cccs3)c2)cc1 | 2 | 100* | 3 | x | 0
OCC(O)CN1CCN(c2ccccc2)CC1 (centres undefined) | -11 | 1 | -4 | 0 | 0
COCC(=O)N1CC(=O)N2[C@H](C1)[C@@H](c1ccc(C#CC3CCCCC3)cc1)[C@@H]2CO | -2 | x | -5 | -1 | x
O=C1OC[C@@H]2CCCN2C(=O)[C@@H](CC(=O)N(CCO)Cc2ccccc2)C/C=C\C[C@@H]1Cc1ccc(F)cc1 | 0 | -2 | 2 | 0 | 44*
O=C(c1cccc(Cl)c1)N1CCCC(C(=O)N2CCCCCC2)C1 (centres undefined) | x | -13 | x | x | x
O=c1ccc(S(=O)(=O)N2CCCC2)cn1Cc1nc(-c2ccc(F)cc2)no1 | -4 | -4 | -4 | 0 | 0
CC(C)NC(=O)Nc1ccc2c(c1)CC(=O)N([C@@H](C)CO)C[C@@H](C)[C@H](CN(C)Cc1ccc(-c3ccccc3)cc1)O2 | 2 | -3[16.7 µM] | 9 | x | 0
COc1ccccc1-c1c(C)nn2c(NCCN3CCCC3)cc(C)nc12 | -2 | 7 | -3 | 94* | 0
O=C1c2ccccc2CCC12OC2c1ccc([N+](=O)[O-])cc1 (centres undefined) | x | x | 1 | 0 | 44*
CC(C)C[C@H]1CNC(=S)N1C[C@H]1CCCN1C[C@H](Cc1ccc(O)cc1)N1C[C@H](Cc2ccc(O)cc2)N(CC2CCCCCC2)C1=S | x | -7 | 1 | -1 | 43*
COc1ccc(C2/C=C\CN(S(=O)(=O)c3cccc4cccnc34)CC(=O)N2Cc2ccc(F)cc2)cc1 (centres undefined) | x | 10 | 91* | 0 | 0
CO[C@H]1CN(C)C(=O)c2ccc(NC(=O)C3CCCCC3)cc2OC[C@@H](C)N(C(=O)c2ccccc2)C[C@H]1C | 0 | -8[16.7 µM] | 5 | 0 | 0
Cc1nc(S(=O)(=O)N2CCN(Cc3cccc(OCCO)c3)CC2)cn1C | -1 | x | 2 | x | 0
O=C(C[C@H]1C=C[C@H](NC(=O)Cc2ccccn2)[C@@H](CO)O1)NCCCN1CCOCC1 | -1 | x | 21 | 0 | 0
C[C@H]1CN([C@@H](C)CO)C(=O)c2cccc(NC(=O)C3CCOCC3)c2O[C@@H]1CN(C)Cc1ccc(C(F)(F)F)cc1 | -6 | 105*[16.7 µM] | 13 | -12 | 0
CC(C)NC(=O)Nc1cccc2c1O[C@@H](CN(C)Cc1ccc(Cl)c(Cl)c1)[C@@H](C)CN([C@H](C)CO)C2=O | -7 | 29[16.7 µM] | 16 | 44* | 0
C[C@@H]1CN([C@@H](C)CO)C(=O)c2cc(NS(=O)(=O)c3cn(C)cn3)ccc2O[C@@H](C)CCCCO[C@@H]1CN(C)C(=O)Cc1ccccc1 | -1 | -12[16.7 µM] | -18 | 0 | 0
Cc1cccc(NC(=O)CN2C(=O)N/C(=C/c3ccc(-c4cccc(C(=O)O)c4C)o3)C2=O)c1 | 0 | 4 | 2 | x | 43*
COC(=O)[C@@]1(Cc2ccc(F)cc2)[C@H]2c3cc(C(=O)N(C)C)n(Cc4ccccc4)c3C[C@H]2CN1C(=O)c1ccccc1 | x | x | -3 | 0 | 0
CC(=O)N1[C@H](CNC(=O)C2CC2)[C@@H](c2ccc(-c3ccccc3)cc2)[C@@H]1CO | 12 | 200*[16.7 µM] | 48 | 0 | -2
Cc1ccn2c(=O)nc(SCC(=O)OCc3ccccc3)nc2c1 | -2 | x | 1 | x | 0
Cc1cc(S(=O)(=O)N2CCN=C2c2ccccc2)c(C)cc1Cl | 21* | x | 0 | 0 | 0
COc1ccc(-c2ccc3c(c2)[C@@H]2[C@@H](CCN2C(=O)NC2CCCC2)[C@H](CO)N3C)cc1 | -6 | x | 82* | 0 | x
COc1cc(C)c(Cl)c(C)c1S(=O)(=O)NC1CC(C)(C)NC(C)(C)C1 | x | 0 | -1 | u | 1
SMILES | SIRT5 block | miR-122 sensor | S100A4 MyoIIA | E-selectin induc | FGF22 binding
COc1ccccc1CC(=O)NNS(=O)(=O)c1cccc([N+](=O)[O-])c1 | x | -3 | 4 | 0 | 0
COc1cc2nc3n(c(=O)c2cc1OC)-c1cc2ccccc2cc1C(=O)NC3CC(C)C (centres undefined) | x | -9 | -1 | 0 | 43*
Cc1cc(C)c[n+](CC(=O)c2ccc(NC(=O)c3ccccc3)cc2)c1 | -4 | x | -3 | x | 0
CC1=C(c2ccccc2)[N+](=O)C2(CCCCC2)N1[O-] | 3 | -17 | -4 | 0 | 43*
C=CCn1c(SCC(=O)Nc2ccccc2-c2ccccc2)nc2cc(C(=O)O)ccc2c1=O | -3 | x | 2 | x | 43*
NC(=O)c1ccccc1NC(=O)CSc1nc2ccccc2c(=O)[nH]1 | -2 | 6 | -1 | 0 | 0
CCC[C@H]1CC(=O)C=C(c2ccsc2)ON1C(=O)OC(C)(C)C | 21* | -6 | -4 | 0 | 0
COc1cc(C2C(C#N)=C(N)Oc3n[nH]c(-c4cccnc4)c32)ccc1OCC(N)=O (centres undefined) | -1 | 2 | -1 | x | 0
O=C(Nc1ccccc1)OCCN1CCN(Cc2ccccc2)CCC1=O | -2 | -1 | 2 | 0 | 0
COc1ccc2c3c([nH]c2c1)[C@H](CO)N(C(=O)NC(C)C)CC31CCN(C(=O)NC(C)C)CC1 | 2 | x | 7 | -1 | 0
O=C1CC(c2ccc(O)cc2)Oc2cc(O)cc(O)c21 (centres undefined) | 2 | -5 | -7 | u | 0
C(=N\Nc1nc2ccccc2s1)/c1cccs1 | x | 10 | x | x | x
O=C(O)c1ccc(NC(=O)c2cn(-c3ccccc3)nc2-c2ccc(Br)cc2)cc1 | 13 | x | -9 | x | 1.6*
C[C@H](CO)N1C[C@H](C)[C@@H](CN(C)S(=O)(=O)c2ccc(F)cc2)Oc2ccc(NS(C)(=O)=O)cc2CC1=O | -3 | 11[16.7 µM] | 3 | 311* | 0
O=C(NC(=S)N1CCN(C/C=C/c2ccccc2)CC1)c1cccnc1 | -1 | 1 | 2 | 0 | 0
O=C(CSC(=S)N1CCCC1)c1cc(Br)cc(Br)c1O | 2 | x | -6 | x | 46*
COc1ccc(NC(=O)C2=C(C)NC(=O)NC2c2cccs2)c(OC)c1 (centres undefined) | 0 | x | 0 | 1 | 44*
Cc1cc(C(=O)N/N=C2/CC(C)CC(C)(C)C2)c(C)o1 (centres undefined) | 41* | x | -4 | 0 | 43
COc1ccc(NC(=O)N(C)C[C@@H]2Oc3ccc(NS(=O)(=O)c4ccc(F)cc4)cc3C(=O)N([C@H](C)CO)C[C@H]2C)cc1 | 40* | 3[16.7 µM] | -3 | 0 | 0
COc1ccccc1/C=C/CN1CCN(Cc2ccc(C)o2)C(CCO)C1 (centres undefined) | x | -8 | x | x | x
c1ccc(C[C@H]2CN=C(Nc3ccccc3)N2CC2CCCC2)cc1 | 21* | x | -2 | 0 | 0
CN(C)S(=O)(=O)c1ccc(C(=O)NCC(=O)N/N=C/c2ccccc2)cc1 | 0 | -1 | -2 | x | 44*
O=C(Nc1ccc(S(=O)(=O)NCc2ccccc2)cc1)Nc1ccc2c(c1)OCO2 | -1 | 243* | -8 | x | 0
COc1ccccc1C(=O)N/C(=C\c1ccccc1)C(=O)NC(Cc1ccccc1)C(=O)O (centres undefined) | 70* | -4 | -3 | x | 0
COCC(=O)Nc1ccc2c(c1)[C@@H]1C[C@@H](CC(=O)NCc3ccccc3OC)O[C@@H](CO)[C@@H]1O2 | 19* | -5[16.7 µM] | -1 | 0 | 0

Compound activity: PubChem, Broad Institute
